# Test results from ChEMBL document CHEMBL3132837, “VUT-MK142 : a new cardiomyogenic small molecule promoting the differentiation of pre-cardiac mesoderm into cardiomyocytes” (2013).
# The source made the active and inactive calls. The calls are words filed in the database; no cut-off is given here.
# Columns and labels:
# [1] = Cardiomyogenesis in mouse cardiovascular progenitor cells assessed as upregulation of Mesp1 gene expression at 1 uM by RT-PCR analysis; assay type: functional
# [2] = Cardiomyogenesis in mouse cardiovascular progenitor cells assessed as upregulation of tropomyosin gene expression at 1 uM by RT-PCR analysis; assay type: functional
# [3] = Cardiomyogenesis in mouse cardiovascular progenitor cells assessed as upregulation of Gata4 gene expression at 1 uM by RT-PCR analysis; assay type: functional
# [4] = Cardiomyogenesis in mouse cardiovascular progenitor cells assessed as upregulation of Eomes gene expression at 1 uM by RT-PCR analysis; assay type: functional
# [5] = Cardiomyogenesis in mouse cardiovascular progenitor cells assessed as upregulation of Mef2C gene expression at 1 uM by RT-PCR analysis; assay type: functional
# [6] = Cardiomyogenesis in mouse cardiovascular progenitor cells assessed as upregulation of Nkx2.5 gene expression at 1 uM by RT-PCR analysis; assay type: functional
# [7] = Cardiomyogenesis in mouse cardiovascular progenitor cells assessed as upregulation of brachyury gene expression at 1 uM by RT-PCR analysis; assay type: functional
# Mus musculus [8] = species: Mus musculus; assay: Cardiomyogenesis in mouse cardiovascular progenitor cells assessed as formation of cardiac bodies with beating at 1 uM compound treated on day 5 to day 13 of myocardial differentiation commitment measured on day 11 to 13 by phase contrast microscopy relative to control; assay type: functional; conditions: Heart
# Mus musculus [9] = species: Mus musculus; assay: Cardiomyogenesis in mouse cardiovascular progenitor cells assessed as formation of cardiac bodies at 1 uM compound treated on day 0 to day 5 of myocardial differentiation commitment by phase contrast microscopy relative to control; assay type: functional; conditions: Heart
# In short: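 A5 CVPCs from newborn mouse hearts, grown in M15 on inactivated SNL76/7 feeders, aggregated into cardiac bodies in hanging drops (900 ± 50 cells per drop, 4.5 days), then plated on gelatine. Compound 1 μM or 0.005% DMSO present days 0–5. Beating CBs scored by microscopy for at least 20 days, 80 CBs per experiment, normalised daily to DMSO control.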
# C2C12 [10] = assay: Cardiomyogenic activity in mouse C2C12 cells assessed as upregulation of Nkx2.5 gene expression at 1 uM after 7 days by luciferase reporter assay relative to control; assay type: functional
# In short: (§1)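 Nkx2.5 promoter firefly luciferase plasmid (pGL3b backbone) co-transfected with Renilla control one day before treatment. P19 cells treated in MEM-alpha/5% FBS induction medium; C2C12 cells treated in 2% horse serum differentiation medium. Compound 1 μM or 0.005% DMSO for 7 days, media refreshed twice. Dual-luciferase activity expressed as fold over DMSO control; paired two-tailed t-test on raw data.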
# P19 [11] = assay: Cardiomyogenic activity in mouse P19 cells assessed as upregulation of Nkx2.5 gene expression at 1 uM after 7 days by luciferase reporter assay relative to control; assay type: functional; in short: as §1
# C2C12 [12] = assay: Cardiomyogenic activity in mouse C2C12 cells assessed as upregulation of ANF gene expression at 1 uM after 7 days by luciferase reporter assay relative to control; assay type: functional, cell-based
# In short: (§2)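 P19 and C2C12 cells transiently transfected with rat ANF promoter firefly luciferase plasmid plus pRL-SV40 Renilla control one day before treatment. P19: 7 days in induction medium (MEM-alpha, 5% FBS). C2C12: 7 days in differentiation medium (2% horse serum), compound added at the switch. Compound 1 μM, DMSO 0.005% in all wells, media refreshed twice. Dual-luciferase read-out, Renilla-normalised, expressed relative to DMSO control; n=3–10 independent preparations; 10 nM retinoic acid in P19 as positive control.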
# P19 [13] = assay: Cardiomyogenic activity in mouse P19 cells assessed as upregulation of ANF gene expression at 1 uM after 7 days by luciferase reporter assay relative to control; assay type: functional, cell-based; in short: as §2
# Mus musculus [14] = species: Mus musculus; assay: Cardiomyogenesis in mouse cardiovascular progenitor cells assessed as formation of cardiac bodies at 1 uM compound by phase contrast microscopy relative to control; conditions: Heart
smiles,measurement,setting,value
COc1ccc(Nc2cc(NC3CCCCC3)ncn2)cc1,Activity,[1],inactive
same,Activity,[2],inactive
same,Activity,[3],inactive
same,Activity,[4],inactive
same,Activity,[5],Active
same,Activity,[6],Active
same,Activity,[7],Active
same,Activity,Mus musculus [8],Active
same,Activity,Mus musculus [9],inactive
same,fold change (FC),C2C12 [10],2.2
same,fold change (FC),P19 [11],3.1
same,Activity,C2C12 [12],Active
same,Activity,P19 [13],Active
same,Activity,Mus musculus [14],Active
COc1ccc(Nc2nccc(NCCO)n2)cc1 [CARDIOGENOL C],fold change (FC),C2C12 [10],1.4
same,fold change (FC),P19 [11],1.6
same,Activity,C2C12 [12],Active
same,Activity,P19 [13],Active
OCCNc1cccc(Nc2ccc(Oc3ccccc3)cc2)n1,Activity,C2C12 [12],inactive
same,Activity,P19 [13],inactive
CCNc1cc(Nc2ccc(OC)cc2)ncn1,Activity,C2C12 [12],Active
CNc1cc(Nc2ccc(OC)cc2)ncn1,Activity,Mus musculus [9],inactive
same,Activity,C2C12 [12],inactive
same,Activity,P19 [13],inactive
same,Activity,Mus musculus [14],inactive
COc1ccc(Nc2cccc(NCCO)n2)cc1,Activity,C2C12 [12],Active
same,Activity,P19 [13],Active
COc1ccc(Nc2cc(NCCO)ncn2)cc1,Activity,C2C12 [12],Active
same,Activity,P19 [13],Active
